# TCR-CD3 inh: blocks the human TCR-CD3 interaction; TAMRA-labeled TCR probe fluorescence, biochemical; inhibition, % at 9.4 µM; actives 0.37% (n = 360,000); AID 651800;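 further: recombinant mutant TCR 2C K166C tagged with TAMRA read by polarization; 0% = receptor in buffer alone and 100% = receptor with positive control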
# HTRA1 inh: HTRA1 (human) protease inhibition; Q92743; recombinant HTRA1, FP-rhodamine activity-based probe, fluorescence polarization; inhibition, % at 5.96 µM; actives 0.5% (n = 340,000); in the data active means inhibition above about 36%;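 further: 0% = enzyme with DMSO and 100% = wells lacking enzyme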
# Target sequence (Q92743 whole entry, looked up): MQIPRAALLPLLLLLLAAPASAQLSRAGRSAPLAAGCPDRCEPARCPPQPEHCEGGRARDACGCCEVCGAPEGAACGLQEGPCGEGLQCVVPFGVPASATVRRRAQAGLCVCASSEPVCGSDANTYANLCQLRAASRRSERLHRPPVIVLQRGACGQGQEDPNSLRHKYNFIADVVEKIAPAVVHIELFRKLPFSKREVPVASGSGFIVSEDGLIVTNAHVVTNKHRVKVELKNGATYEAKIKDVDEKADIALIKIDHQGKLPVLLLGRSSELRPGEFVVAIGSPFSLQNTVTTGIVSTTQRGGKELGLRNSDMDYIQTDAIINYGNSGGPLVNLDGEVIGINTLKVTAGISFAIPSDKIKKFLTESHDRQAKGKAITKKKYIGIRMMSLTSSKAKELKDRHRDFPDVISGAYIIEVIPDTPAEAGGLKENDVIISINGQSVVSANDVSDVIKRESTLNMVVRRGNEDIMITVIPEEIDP
# SIAE inh: inhibitors of human sialic acid acetylesterase SIAE. SIAE FP-Rh probe binding, fluorescence polarization. AID 1053197. Q9HAT2. inhibition, % at 9.66 µM. actives 0.69% (n = 370,000);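 active means inhibition above a cutoff: mean of compounds within the control limits plus 3 SD of those, cut at about 17% in these data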;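 further: 0% = plate median of compound wells and 100% = probe without SIAE protein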
# ABHD4 inh: inhibitors of mouse ABHD4; purified mABHD4, FP-Rh probe fluorescence polarization; inhibition, % at 8.92 µM; actives 0.54% (n = 370,000); AID 720543;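 active means inhibition exceeding the mean over every tested compound plus 3 SD, cut at about 30% in these data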;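 further: 0% = plate median of compound wells and 100% = S159A mutant with DMSO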
#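 Assay system: mouse ABHD4 enzyme, wild type / Also added: fluorescent activity-based probe FP-Rh / Doses: single nominal dose of 8.92 µM, 0.89% DMSO final / Timing: 45 min compound pre-incubation plus 60 min probe step, 25 °C / Signal: FP readout, ex 525 nm / em 598 nm / Control set: S159A mutant/DMSO as 100%, compound-well median as 0%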
# ARNT-TACC3 inh: ARNT/TACC3 interaction disruption; Q9Y6A5; AlphaScreen His-ARNT PAS-B/GST-TACC3 binding, luminescence; TACC3 fragment carries E629A point mutation; inhibition, % at 9.99 µM; actives 0.66% (n = 390,000);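 active means mean inhibition of replicates at least 50% and at least half of replicates each reaching 50%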;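 further: 0% = complete ARNT plus TACC3 wells and 100% = ARNT alone without TACC3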
# HTRA1 inh conf: HTRA1 (human) inhibition, confirmation. shares compounds with HTRA1 inh. recombinant HTRA1, FP-rhodamine activity-based probe, fluorescence polarization. inhibition, % at 5.96 µM. actives 66% (n = 1,600);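 active means mean inhibition over three repeats above a set limit taken from the earlier primary screen, cut at about 37% in these data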;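 further: 0% = HTRA1 with DMSO and 100% = wells lacking HTRA1; inhibitors block probe binding so polarization drops and inhibition rises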
# ARNT Alpha ctr: AlphaScreen artifact in ARNT/TACC3 counter-screen; shares compounds with ARNT-TACC3 inh; His-ARNT PASB-GST AlphaScreen artifact counter-screen, luminescence; AC50, µM (top dose mostly 68 µM), for inactives: at the highest dose activity change, negative = signal decrease; actives 50% (n = 1,200);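 active means every separate test run was called active for a drop in luminescence, with AC50 within twice the top valid dose, actives reach about 71 µM in these data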
# BSA probe FL: counter-screen for TCR-CD3 interaction inhibitors: BSA probe; shares compounds with TCR-CD3 inh; TAMRA-labeled BSA probe fluorescence counterscreen; inhibition, % at 9.4 µM; actives 10% (n = 1,200); AID 652035; in the data active means inhibition above about 23%;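 further: 0% = buffer low control and 100% = reference high control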
# TCR-CD3 inh conf: confirmation of human TCR-CD3 interaction inhibitors | TAMRA-labeled TCR probe fluorescence binding assay | actives 48% (n = 1,200) | AID 652036 | shares compounds with TCR-CD3 inh | inhibition, % at 9.4 µM
# ABHD4 confirm: ABHD4 (mouse) inhibition, FP confirmation | actives 55% (n = 1,800) | inhibition, % at 8.92 µM | shares compounds with ABHD4 inh | purified mABHD4, FP-Rh probe fluorescence polarization;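 active means mean inhibition across replicates above the hit cutoff set in the primary screen, cut at about 30% in these data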;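 further: 0% = wild-type ABHD4 with DMSO and 100% = catalytically dead S159A mutant with DMSO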
# * = called active by the depositor; / = no result given. Hits are enriched below; roughly 1.8% of the tested compounds scored in any of these assays. Unless noted, no stated cut-off is given here; in the data, active means inhibition above about 19%; inactive means the rest.
SMILES,TCR-CD3 inh,HTRA1 inh,SIAE inh,ABHD4 inh,ARNT-TACC3 inh,HTRA1 inh conf,ABHD4 confirm,others
CC(=O)c1sc(N/N=C\c2c(O)ccc3ccccc23)nc1C,7.4,38.6*,13.9,31.1*,10.9,43.6*,28.0,
CNc1ccc(Br)cc(C(=O)/C=C/c2cccc(Cl)c2Cl)c1=O,6.7,65.3*,14.1,42.0*,-3.0,33.0,35.4*,
CCN(CC)c1ccc(N=Cc2cc(Br)ccc2O)cc1,7.8,59.8*,11.3,45.1*,/,3.8,28.8,
c1cc2c3c(cccc3c1)NN=N2,-1.2,37.3*,7.6,32.8*,1.9,33.4,27.1,
O=C1c2ccccc2C(=O)c2c(O)c(O)cc(O)c21,25.1*,71.7*,12.3,73.3*,/,70.8*,60.8*,BSA probe FL=44.0*;TCR-CD3 inh conf=33.6*
COc1ccc(C(C)=NNc2ccc([N+](=O)[O-])cc2S(=O)(=O)Nc2ccccc2C(=O)O)c(OC)c1,-3.1,-129.9,-18.1,-2.9,38.0,/,/,
O=C1c2ccccc2C(=O)c2c(/C=C/N3CCCCC3)ccnc21,7.3,60.9*,10.6,46.3*,35.2,64.3*,36.3*,
Oc1c(Cl)cc(Cl)c2c1NCCC2,5.1,51.5*,14.4,38.0*,33.8,30.1,37.4*,
Cc1ccc(O)c(N=CC2=C(O)c3ccccc3C2=O)c1,11.6,43.6*,-0.6,34.0*,17.8,75.8*,46.4*,
CC(C)(C)c1ccc(/C=N/N2C(=O)CSC2=S)cc1,7.0,1.8,-3.4,-0.7,9.1,/,/,
Nc1nc(CN2CCN(c3ccccn3)CC2)nc(Nc2ccc(F)cc2)n1,-4.8,-0.1,2.8,2.2,14.7,/,/,
Cc1ccc(C)n1-c1ccc(N(C)C)cc1,6.3,38.2*,9.2,31.7*,13.9,39.6*,6.9,
CC1=NN(c2ccc(C)cc2)C(=O)/C1=C/c1ccc(-c2cc([N+](=O)[O-])ccc2O)o1,-3.9,46.4*,13.2,31.0*,-1.0,52.9*,53.4*,
Oc1ccc(CNc2ccccn2)c2cccnc12,/,/,1.6,-0.5,/,/,/,
CCCCn1c(N)c(N(CC(C)C)C(=O)c2ccc(N3C(=O)c4ccccc4C3=O)cc2)c(=O)[nH]c1=O,1.7,-0.8,-2.1,2.8,-6.0,/,/,
Cc1cc(N(C)C)ccc1N=Nc1ccc2ncccc2c1,-2.0,37.0*,3.3,45.0*,7.1,37.2*,53.9*,
CO[C@H]1CN(C)C(=O)c2cc(NC(C)=O)ccc2OC[C@H](C)N(Cc2cncnc2)C[C@H]1C,/,/,/,/,-7.9,/,/,
O=[N+]([O-])c1cc(Cl)cc(/C=N/NC(=S)Nc2ccc(S(=O)(=O)N3CCOCC3)cc2)c1O,42.1*,61.8*,12.6,56.8*,69.6*,58.7*,118.2*,BSA probe FL=-4.6;TCR-CD3 inh conf=43.4*
CO[C@H]1/C=C/O[C@@]2(C)Oc3c(C)c(O)c4c(O)c(c(C=NN5CCN(C)CC5)c(O)c4c3C2=O)NC(=O)/C(C)=C\C=C\[C@H](C)[C@H](O)[C@@H](C)[C@@H](O)[C@@H](C)[C@H](OC(C)=O)[C@@H]1C,4.3,36.3*,5.8,34.6*,6.3,7.2,3.0,
C[C@H](CO)N1C[C@H](C)[C@H](CN(C)S(=O)(=O)c2ccccc2F)OCc2ccccc2-c2ccccc2C1=O,/,/,/,/,21.9,/,/,
Cc1ccc(SCc2cc(=O)c3c(=O)n(-c4ccccc4)[nH]c3[nH]2)cc1,2.2,56.0*,16.1,54.4*,-1.4,8.4,34.5*,
Cn1ncc(Cl)c1C(=O)N1CCC(Cc2ccccc2)CC1,-14.1,-1.0,-5.5,-14.3,6.0,/,/,
O=C1OC(c2ccc3ccccc3c2O)(c2ccc3ccccc3c2O)c2ccccc21,0.7,36.2*,11.9,43.8*,/,44.0*,48.0*,
O=c1cc(-c2ccc(O)cc2)oc2c(O)c(O)c(O)c(O)c12,22.6*,51.6*,13.3,35.9*,53.0*,59.0*,17.4,ARNT Alpha ctr=-35.4%;BSA probe FL=-0.2;TCR-CD3 inh conf=38.2*
O=C(CC(F)(F)F)N1C[C@H]2[C@@H](c3ccccc31)[C@H](CO)N2C(=O)CN1CCOCC1,/,/,/,/,-4.3,/,/,
SMILES,TCR-CD3 inh,HTRA1 inh,SIAE inh,ABHD4 inh,ARNT-TACC3 inh,HTRA1 inh conf,ABHD4 confirm,others
O=C(O)c1cccc(N/N=C/c2cccc3ccccc23)c1,8.2,2.1,3.6,9.6,/,/,/,
O=S(=O)(O)c1cc(Cl)cc(N=Nc2ccc(O)cc2O)c1O,64.8*,39.8*,6.8,69.7*,63.2*,38.2*,-14.4,BSA probe FL=65.4*;TCR-CD3 inh conf=54.0*
COc1ccc(NC(=O)Nc2ccc3c(c2)C(=O)N([C@H](C)CO)C[C@@H](C)[C@H](CN(C)S(=O)(=O)c2ccc(OC)cc2)OCCCC[C@@H](C)O3)cc1,/,/,/,/,-5.6,/,/,
Cc1ccc(NC(=S)N2CCOCC2)cc1,-3.7,10.2,4.3,9.4,-6.4,/,/,
COc1ccccc1/C=C/C(=O)Nc1cccnc1Cl,0.3,-1.9,-6.4,5.2,-2.0,/,/,
O=C(Nc1ccccc1)Nc1nc(-c2ccc(F)cc2)cs1,-2.7,-1.4,3.5,0.6,/,/,/,
COC(=O)c1ccccc1NCc1cc(=O)oc2cc(O)c(O)cc12,15.1,65.1*,4.7,39.7*,-2.6,46.3*,31.3*,
COC(=O)c1c(C(=O)OC)c2cccc3cc(-c4ccccc4)c4ccc1c4n32,9.5,38.6*,8.2,35.9*,10.7,57.6*,34.7*,
O=Cc1cc([N+](=O)[O-])ccc1N1CCN(Cc2ccc3c(c2)OCO3)CC1,-2.7,-13.1,2.5,-2.8,3.3,/,/,
Oc1c(I)cc(I)c2cccnc12,6.0,72.1*,34.4*,32.7*,54.8*,65.7*,28.6,ARNT Alpha ctr=49.5µM*
O=c1cc(-c2ccccc2)oc2cc(O)c(O)c(O)c12,37.7*,79.8*,17.0,51.9*,17.5,85.4*,36.6*,BSA probe FL=-12.8;TCR-CD3 inh conf=24.3*
COc1ccc(N2CCN(C(CNC(=O)C(=O)NCCCn3ccnc3)c3ccco3)CC2)cc1 (stereo unspecified),-4.2,3.7,3.4,-2.6,2.3,/,/,
Cc1ccc(NC(=S)NNc2ccc(C(=O)O)cc2[N+](=O)[O-])cc1C,28.1*,48.8*,7.5,69.5*,21.4,40.6*,47.4*,BSA probe FL=-4.3;TCR-CD3 inh conf=14.9
COC(=O)C1=C(C)N(Cc2ccccc2)C(=NCc2cccc(C(F)(F)F)c2)N[C@H]1c1cccc(C(F)(F)F)c1,/,-24.5,/,/,2.1,/,/,
CC(C)c1cc2c(c(O)c1O)[C@@]13CCCC(C)(C)C1CC2OC3=O (stereo partly specified),-2.9,48.3*,20.1*,30.9*,-6.3,18.5,26.2,

# Screening data from PubChem BioAssay.
